The values below come from ChEMBL document CHEMBL1146088 (J Med Chem, 2006).

The target of test [1] is T1, Transient receptor potential cation channel subfamily V member 1 (Homo sapiens, UniProt Q8NER1). Nature of the test: Maximal agonist activity on human recombinant TRPV1-mediated enhancement of intracellular calcium concentration in HEK293 cells at 10 uM. Format: functional, cell-based. Summed up:
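Fluo-3-loaded HEK-293 cells overexpressing human TRPV1, in Tyrode pH 7.4 at 25 °C, fluorescence ex 488/em 540 nm. Compound at 10 µM. Peak rise in intracellular Ca2+ expressed as percent of the response to ionomycin (4 µM).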
(Calcium assays in cells follow changes in intracellular calcium, usually with a dye or a luminescent sensor.)

In test [2] the test system is RBL-2H3. Nature of the test: Inhibition of AEA uptake in RBL2H3 cells. In kind it is functional, cell-based, Rattus norvegicus, Wistar. Summed up: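 RBL-2H3 cells incubated 5 min at 37 °C with [14C]AEA (2.4 µM, 10 000 cpm), with or without varying inhibitor concentrations. Medium extracted with CHCl3/CH3OH 2:1. Residual [14C]AEA in the lyophilized organic phase was measured by scintillation counting as an index of uptake.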

For test [3], the target named is T1, Transient receptor potential cation channel subfamily V member 1. Nature of the test: Agonist activity on human recombinant TRPV1-mediated enhancement of intracellular calcium concentration in HEK293 cells. In kind it is functional, cell-based. Summed up:
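HEK-293 cells stably overexpressing human TRPV1, plated on poly-L-lysine the day before. Loaded 2 h at 25 °C with 4 µM Fluo-3 methyl ester (0.04% Pluronic), washed, trypsinized and resuspended in Tyrode pH 7.4. Stirred-cuvette fluorescence (ex 488/em 540 nm) at 25 °C, read before and after compound at various concentrations. EC50 is the concentration giving half-maximal stimulation.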

The species entered for test [4] is Rattus norvegicus. In words: Metabolic stability in rat brain membrane assessed by inhibition of AEA hydrolysis. In kind it is ADME. Summed up: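 Mixture extracted with 2 volumes CHCl3/CH3OH 2:1. [14C]ethanolamine in the aqueous phase counted by scintillation. Value is the concentration giving 50% inhibition of hydrolysis.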
The target in test [5] is Cannabinoid receptor 1 (Homo sapiens, UniProt P21554). Nature of the test: Binding affinity to human recombinant CB1 receptor expressed in COS cells. In kind it is cell-based.
Cannabinoid receptor 1, sequence (P21554 whole entry): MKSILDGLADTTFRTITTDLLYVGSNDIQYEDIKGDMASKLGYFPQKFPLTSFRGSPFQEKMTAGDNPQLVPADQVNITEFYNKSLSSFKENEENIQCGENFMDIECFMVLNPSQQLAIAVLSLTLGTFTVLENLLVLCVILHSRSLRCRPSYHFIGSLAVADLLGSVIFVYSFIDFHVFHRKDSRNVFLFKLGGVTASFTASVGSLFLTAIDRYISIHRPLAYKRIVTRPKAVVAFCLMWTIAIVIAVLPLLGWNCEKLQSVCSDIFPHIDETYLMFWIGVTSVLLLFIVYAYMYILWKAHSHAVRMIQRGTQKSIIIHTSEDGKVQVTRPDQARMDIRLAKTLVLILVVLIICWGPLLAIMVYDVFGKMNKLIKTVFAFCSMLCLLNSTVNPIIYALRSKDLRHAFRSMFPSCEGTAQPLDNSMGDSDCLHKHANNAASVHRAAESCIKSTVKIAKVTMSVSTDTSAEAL
Test [6] deals with Cannabinoid receptor 2 (Homo sapiens, UniProt P34972). Nature of the test: Binding affinity to human recombinant CB2 receptor expressed in COS cells. In kind it is cell-based.
Cannabinoid receptor 2, sequence (P34972 whole entry): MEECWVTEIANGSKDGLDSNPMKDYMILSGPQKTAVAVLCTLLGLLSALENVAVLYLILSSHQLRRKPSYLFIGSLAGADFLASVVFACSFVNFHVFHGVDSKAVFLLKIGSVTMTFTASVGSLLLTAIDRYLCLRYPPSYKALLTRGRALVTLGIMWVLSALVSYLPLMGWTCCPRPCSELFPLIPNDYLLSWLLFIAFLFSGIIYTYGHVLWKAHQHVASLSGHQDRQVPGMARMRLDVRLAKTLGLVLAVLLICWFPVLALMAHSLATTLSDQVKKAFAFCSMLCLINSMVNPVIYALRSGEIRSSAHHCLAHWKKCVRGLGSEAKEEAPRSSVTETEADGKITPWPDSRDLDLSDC
Where [7] appears, read: Rattus norvegicus, Wistar, RBL-2H3, read-out: IC50.
Where [8] appears, read: Rattus norvegicus, Brain, read-out: IC50.

A value given as a limit tells only on which side of the number the result lay.

T1 sequence (Q8NER1 whole entry): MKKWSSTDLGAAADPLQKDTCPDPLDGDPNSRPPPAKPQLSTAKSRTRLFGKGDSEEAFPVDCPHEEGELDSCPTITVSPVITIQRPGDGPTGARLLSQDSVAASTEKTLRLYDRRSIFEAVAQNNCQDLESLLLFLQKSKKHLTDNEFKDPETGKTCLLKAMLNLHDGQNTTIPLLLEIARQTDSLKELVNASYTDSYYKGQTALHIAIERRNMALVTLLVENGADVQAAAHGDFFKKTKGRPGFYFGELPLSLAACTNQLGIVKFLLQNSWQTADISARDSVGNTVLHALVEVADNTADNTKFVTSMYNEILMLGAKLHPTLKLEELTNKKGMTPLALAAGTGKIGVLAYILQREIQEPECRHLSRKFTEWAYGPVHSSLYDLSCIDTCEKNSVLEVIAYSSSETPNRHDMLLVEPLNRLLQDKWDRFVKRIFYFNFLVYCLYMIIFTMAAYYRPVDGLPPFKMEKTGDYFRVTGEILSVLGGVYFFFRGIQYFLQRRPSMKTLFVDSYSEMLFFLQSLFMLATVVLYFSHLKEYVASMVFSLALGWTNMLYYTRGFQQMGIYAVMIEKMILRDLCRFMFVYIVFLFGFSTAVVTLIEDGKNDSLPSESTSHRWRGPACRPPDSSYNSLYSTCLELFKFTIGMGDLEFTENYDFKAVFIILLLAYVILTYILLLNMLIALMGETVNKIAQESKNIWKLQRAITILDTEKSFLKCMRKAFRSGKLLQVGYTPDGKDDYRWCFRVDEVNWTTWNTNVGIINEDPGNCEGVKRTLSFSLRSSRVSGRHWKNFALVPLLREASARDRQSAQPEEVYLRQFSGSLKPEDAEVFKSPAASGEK

A word on the Emax: it is the greatest response seen or fitted, relative to the assay's reference. One may read the IC50 as the concentration that inhibits the measured activity by half. As usually defined, the EC50 is the concentration giving half of the maximal effect. One may read the Ki as a dissociation constant, usually derived from enzyme kinetics or from competition with a known ligand. As to `CCCCCCCC/C=C\CCCCCCCC(=O)NOCCO`, in test [1], the Emax amounted to 50%. For the same compound, the IC50 was 22.5 µM in test [2] (setting [7]) and more than 50 µM in test [4] (setting [8]). Further, the EC50 in test [3] (read-out: EC50) was 0.32 µM. In addition, the results for the inhibition constant (Ki) in test [5] (read-out: Ki) and in test [6] (read-out: Ki) were more than 10 µM and 3.8 µM, respectively.

`CCCCCCCC/C=C\CCCCCCCC(=O)NCCO` [OLEOYLETHANOLAMIDE]: the Emax in test [1] is 50.1%. Moreover, the figures for the IC50 in test [2] (setting [7]) and in test [4] (setting [8]) were 20 µM and 23 µM, respectively. Further, in test [3] (read-out: EC50), the EC50 was determined as 0.89 µM. Besides, the Ki was 1.1 µM in test [5] (read-out: Ki) and more than 10 µM in test [6] (read-out: Ki).

`CCCCC/C=C\C/C=C\C/C=C\C/C=C\CCCC(=O)NOCCO`: the Emax in test [1] worked out at 58.5%. Moreover, the IC50 is more than 25 µM in test [2] (setting [7]) and 25 µM in test [4] (setting [8]). Besides, the EC50 in test [3] (read-out: EC50) came out at 0.25 µM. In addition, the Ki in test [5] (read-out: Ki) is 0.47 µM; in test [6] (read-out: Ki), 0.081 µM.

Turning to `CCCCCCCCCCCCCCCC(=O)N(O)CCO`, the Emax in test [1] is 37%. Also, the results for the IC50 in test [2] (setting [7]) and in test [4] (setting [8]) were more than 25 µM and more than 50 µM, respectively. The EC50 in test [3] (read-out: EC50) was 0.6 µM. The Ki in test [5] (read-out: Ki) and in test [6] (read-out: Ki) was more than 10 µM in each case.

Regarding `CCCCCCCC/C=C\CCCCCCCC(=O)ONCCO`, the maximal effect (Emax) in test [1] was 14.3%. The values for the IC50 in test [2] (setting [7]) and in test [4] (setting [8]) were more than 25 µM and more than 50 µM, respectively. Besides, the Ki in test [5] (read-out: Ki) was more than 10 µM; in test [6] (read-out: Ki), 8.6 µM.

Regarding `CCCCCCCCCCCCCCCC(=O)ONCCO`, in test [1], the Emax came to 1.8%. Further, the results for the IC50 in test [2] (setting [7]) and in test [4] (setting [8]) were more than 25 µM and more than 50 µM, respectively. Further, the Ki in test [5] (read-out: Ki) and in test [6] (read-out: Ki) was more than 10 µM throughout.

For the compound `CCCCCCCCCCCCCCCC(=O)NCCO` [PALMIDROL], the half-inhibitory concentration (IC50) entry in test [2] (rbl-2h3) and in test [4] was “Not Active” throughout. Further, in test [3] (hek293), the EC50 result is on record as “Not Active”. The Ki result in test [5] (cos) and in test [6] (cos) was “Not Active” throughout.

Consider `CCCCC/C=C\C/C=C\C/C=C\C/C=C\CCCC(=O)ONCCO`, for which the Emax in test [1] worked out at 28%. Also, the IC50 was more than 25 µM in test [2] (setting [7]) and more than 50 µM in test [4] (setting [8]). For the same compound, the Ki in test [5] (read-out: Ki) came to 3.5 µM; in test [6] (read-out: Ki), 2.4 µM.

Regarding `CCCCC/C=C\C/C=C\C/C=C\C/C=C\CCCC(=O)NCCO` [ANANDAMIDE], in test [1], the Emax stood at 54.7%. Moreover, the IC50 in test [2] (setting [7]) came out at 14.5 µM; in test [4] (setting [8]), 19 µM. Besides, in test [3] (read-out: EC50), the EC50 came to 0.49 µM.

`CCCCC/C=C\C/C=C\C/C=C\C/C=C\CCCC(=O)N(O)CCO`: the maximum response (Emax) in test [1] came to 55.3%. Also, the concentration for half-maximal inhibition (IC50) in test [2] (setting [7]) was more than 25 µM; in test [4] (setting [8]), more than 50 µM. In addition, in test [3] (read-out: EC50), the EC50 is 0.26 µM. Further, the Ki in test [5] (read-out: Ki) amounted to 3.9 µM; in test [6] (read-out: Ki), 1.9 µM.

As to `CCCCCCCC/C=C\CCCCCCCC(=O)N(O)CCO`, in test [1], the Emax worked out at 53.5%. Moreover, the IC50 is 20 µM in test [2] (setting [7]) and more than 50 µM in test [4] (setting [8]). The EC50 in test [3] (read-out: EC50) was found to be 0.4 µM. Further, the Ki in test [5] (read-out: Ki) is more than 10 µM; in test [6] (read-out: Ki), 5.4 µM.

Regarding `CCCCCCCCCCCCCCCC(=O)NOCCO`, in test [1], the Emax came to 11.2%. Besides, the values for the IC50 in test [2] (setting [7]) and in test [4] (setting [8]) were more than 25 µM and more than 50 µM, respectively. Moreover, the Ki in test [5] (read-out: Ki) and in test [6] (read-out: Ki) was more than 10 µM throughout.
